Bioassay records from PubChem BioAssay.
SR-BI uptake up – activators of SR-BI mediated DiI-HDL uptake, primary screen, ldlA[mSR-BI] CHO cells, DiI fluorescence; 3 h; 100 = double the neutral-control signal; activation, % at 12.5 µM; 320,000 tested, 0.096% active; AID 504775, 2011;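 active means mean replicate activation of at least 60% and every replicate at or above 60%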;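 further: 0% = median plate neutral-control signal and 100% = twice that signal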
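Material: SR-BI-overexpressing, LDLR-lacking CHO cells | Dosing: Single compound concentration, delivered by pin transfer | Probe or stimulus: Labelled HDL, 10 µg/mL | Signal: Bottom-read cell fluorescence after medium removal, ex 550/em 595 nm | Schedule: 3 h, 37 °C | Evaluation: HDL uptake via cellular fluorescence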
ANO1 block – TMEM16A chloride channel inhibitors, primary screen, cell-based, HTS; Anoctamin-1 (Mus musculus), Q8BHY3; HEK293 TMEM16A/YFP iodide influx fluorescence, ionomycin; normalized B-score (activity score, 25-100; higher = stronger inhibition) at 10 µM; 310,000 tested, 1.2% active;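 active means ratio plate-corrected score three or more library SD toward inhibition, starting fluorescence score within five deviations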;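 further: score derived from kinetic fluorescence span divided by baseline fluorescence per well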
TMEM16A act – TMEM16A chloride channel activators or potentiators, primary screen, cell-based, HTS | Anoctamin-1 (Mus musculus), Q8BHY3 | HEK293 TMEM16A/YFP-H148Q/I152L, iodide quench fluorescence; active compounds read low | B-score at 10 µM | 340,000 tested, 0.3% active | AID 623877, 2012;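 active means fluorescence-ratio B-score plate-corrected deviation score at least 3 library SD below zero, with starting fluorescence score within 5 deviations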;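 further: channel opened by trigger with iodide after compound preincubation; score built on the fluorescence ratio of max minus min over baseline; more negative score means more quench and so TMEM16A activation or potentiation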
DNA FID counter – compounds displacing fluorescent DNA intercalator, primary screen, artefact control for HCV NS3 helicase inhibitor project, biochemical, FID fluorescence; inhibition, % at 7.9 µM; DNA fluorescent intercalator displacement; 290,000 tested, 0.17% active; in the data active means inhibition above about 37%;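 further: 0% = vehicle and 100% = reference compound; higher means more ethidium bromide displaced from hairpin DNA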
Kir21 inh – inhibitors of mouse Kir2.1 inward-rectifier potassium channel; 310,000 tested, 0.85% active; B-score at 10 µM; AID 1672, 2009; HEK293-Kir2.1, FluxOR thallium flux fluorescence; active compounds read low;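 active means fluorescence ratio B-score at or below minus 3 SD of library scores, with starting-brightness B-score within 2 SD, cut at about -4.2 in these data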;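 further: channel flux triggered by added potassium and thallium sulfate stimulus; B-score of peak minus minimum fluorescence over baseline after thallium stimulus; more negative B-score means stronger Kir2.1 block with less thallium influx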
SR-BI HDL uptake – inhibitors of SR-BI mediated HDL lipid uptake, primary screen, ldlA[mSR-BI] cells, fluorescence, single point; 320,000 tested, 0.96% active; inhibition, % at 12.5 µM; ldlA[mSR-BI] CHO cells, DiI-HDL uptake fluorescence, 3 h; Scavenger receptor class B member 1 (Mus musculus), Q61009;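 active means mean replicate inhibition of at least 70% and a set share of replicates each scoring 70 or more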;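 further: 0% = median of neutral control wells and 100% = median of positive control wells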
Target sequence (Q61009 whole entry, looked up): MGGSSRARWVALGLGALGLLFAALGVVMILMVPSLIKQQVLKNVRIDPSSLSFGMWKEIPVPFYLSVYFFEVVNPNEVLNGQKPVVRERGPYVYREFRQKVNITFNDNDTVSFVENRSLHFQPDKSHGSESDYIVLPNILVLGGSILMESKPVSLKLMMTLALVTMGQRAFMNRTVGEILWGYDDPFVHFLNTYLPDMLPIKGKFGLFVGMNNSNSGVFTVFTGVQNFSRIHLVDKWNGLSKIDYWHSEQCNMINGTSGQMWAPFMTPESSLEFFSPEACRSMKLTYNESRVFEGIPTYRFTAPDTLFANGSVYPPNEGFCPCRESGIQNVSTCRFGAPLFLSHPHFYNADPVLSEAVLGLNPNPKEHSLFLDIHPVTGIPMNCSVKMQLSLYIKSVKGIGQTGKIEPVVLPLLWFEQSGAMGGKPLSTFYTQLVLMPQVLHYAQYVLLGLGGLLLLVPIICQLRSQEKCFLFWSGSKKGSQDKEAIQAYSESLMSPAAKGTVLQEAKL
TMEM16A reconf – TMEM16A chloride channel inhibitors, confirmation, cell-based, re-confirmation | HEK293 TMEM16A/YFP-H148Q, iodide quench fluorescence; ionomycin added to raise cell calcium | 2,300 tested, 39% active | AID 652189, 2013 | shares compounds with ANO1 block | inhibition, % at 10 µM;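 active means mean duplicate percent inhibition, scaled so buffer wells are 0 and the reference blocker 100, over three buffer SD above buffer mean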
TMEM16A Ca cntr – calcium mobilization in TMEM16A/YFP HEK293 cells, confirmation, counter-screen for TMEM16A inhibitor project. calcium response (% of ionomycin), % at 10 µM. Fluo4 calcium mobilization. shares compounds with ANO1 block. 2,300 tested, 2% active;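 active means duplicate-averaged calcium signal over 20% of the ionomycin maximum, relative to buffer baseline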;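 further: each well's signal is peak minus trough fluorescence divided by its pre-addition baseline; 0% = buffer wells and 100% = ionomycin wells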
YFP-HEK293 quench – iodide YFP quench changes in parental YFP-HEK293, counter-screen for TMEM16A inhibitor project, cell-based; shares compounds with ANO1 block; ionomycin; 2,300 tested, under 10 active; YFP ratio F(max-min)/F0 at 10 µM; AID 652233, 2013;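 active means yellow fluorescent protein signal ratio exceeding the buffer control mean by over 5 SD of those controls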;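 further: ratio is mean of duplicate wells from kinetic YFP trace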
ClC-1 rat inh – ClC-1 chloride channel inhibition, selectivity assay for TMEM16A inhibitor project, cell-based, voltage-dependent ClC-1 | 2,300 tested, under 10 active | ratio percent, % at 10 µM | shares compounds with ANO1 block | AID 652236, 2013 | CHO ClC-1-YFP, iodide influx fluorescence quench; iodide control reads 0, buffer control 100;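 active means duplicate-mean ratio percent above the mean of iodide-only control wells, which defines zero, plus 5 of their SD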;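 further: higher percent means stronger block of ClC-1 iodide influx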
* = called active by the depositor; i = inactive; / = not tested or not shown. Hits are enriched below; roughly 3% of the tested compounds scored in any of these assays.

SMILES	SR-BI uptake up	ANO1 block	TMEM16A act	DNA FID counter	Kir21 inh	SR-BI HDL uptake	TMEM16A reconf	TMEM16A Ca cntr	YFP-HEK293 quench	ClC-1 rat inh
O=C(NC(=S)NNC(=O)c1cccs1)c1ccccc1	9	i	i	-6	-0.3	-9	/	/	/	/
Cc1ccc(NC(=O)C(C)c2ccc(-c3ccccc3)c(F)c2)c(C)c1 (stereo unspecified)	20	25*	i	-3	0.29	-20	i	i	-1.2	-14
Cc1cccc(OCCCCNCc2ccccc2)c1	16	i	i	21	-1.9	-16	/	/	/	/
Cc1ccc(NS(=O)(=O)c2ccc(OCC(=O)Nc3cccc([N+](=O)[O-])c3)c(C)c2)cc1	-28	25*	i	7	2.3	28	i	i	-0.93	-8
O=C(Nc1ccc(S(=O)(=O)N2CCCC2)cc1)c1ccc(CN2CCc3ccccc3C2)cc1	7	i	i	21	0.12	-7	/	/	/	/
CN=C1S/C(=C\c2ccc(O)c(Br)c2)C(=O)N1C	-15	25*	i	-4	0.13	15	i	i	-1	-10
O=C(Cn1nnc2c(cnn2-c2ccc(F)cc2)c1=O)OC1CCCCC1	-3	100*	i	-2	0.93	3	i	i	-1.2	-10
CCOCCOC(=O)c1ccc(NC(=O)c2cc3ccccc3o2)cc1	-20	/	i	/	/	20	/	/	/	/
CC(OC(=O)c1ccc(O)cc1)C(=O)Nc1cc(C(F)(F)F)ccc1Cl (stereo unspecified)	-27	25*	i	-11	0.46	27	58%*	i	-0.94	-18
COc1cccc(COC(=O)C2CCN(S(=O)(=O)c3ccc(C)cc3C)CC2)c1OC	9	100*	i	/	-0.12	-9	34%*	i	-1.1	-7
CC(C)Oc1ccc(OCCCN2CCCCCC2)cc1	39	i	i	7	-0.14	-39	/	/	/	/
CCCC(=O)Nc1ccc(Cl)c(NC(=O)CC)c1	-14	i	i	-1	-0.9	14	/	/	/	/
COC(=O)Nc1ccc(S(=O)(=O)N2CCC(Cc3ccccc3)CC2)cc1	19	100*	i	-14	-0.26	-19	i	i	-1.1	-7
CCCCCCCCC(=O)Nc1cc(C)ccc1OC	5	100*	i	-8	0.07	-5	i	i	-1.2	-12
COc1ccccc1N=Cc1c(C)[nH]n(-c2ccc(C)cc2C)c1=O	-38	i	i	-8	-0.59	38	/	/	/	/
N#Cc1ccc(OCC(=O)N2CCN(S(=O)(=O)c3cccc(Cl)c3)CC2)cc1	24	/	i	/	/	-24	/	/	/	/
Cc1sc2ncnc(NCC(O)c3ccc([N+](=O)[O-])cc3)c2c1C (stereo unspecified)	-37	100*	i	-7	-1.3	37	28%*	i	-0.8	-20
CC1CCN(C(=O)CSCC(=O)Nc2nc(-c3cccs3)cs2)CC1	-7	100*	i	-25	-1.4	7	i	i	-1	-16
CN(Cc1ccc(F)cc1)C(=O)c1ccc(NC(=O)CC2SC(N3CCCC3)=NC2=O)cc1 (stereo unspecified)	-5	i	i	/	-1.6	5	/	/	/	/
O=C(CN1CCC(c2nc3ccccc3[nH]2)CC1)Nc1ccc2c(c1)OCO2	-6	100*	i	9	/	6	i	i	-1.2	-2
Cc1ccc2c(c1)cc(C(=O)NCc1ccccc1)n2C	-5	i	i	-5	-0.48	5	/	/	/	/
CCc1ccc2c(CN(CC)Cc3nc4ccccc4c(=O)[nH]3)cc(=O)oc2c1	12	25*	i	-23	1.9	-12	i	i	-0.93	1
CCOC(=O)c1c(NC(=O)CSc2nnc(-c3ccccc3C)n2C)sc(C(C)=O)c1C	-18	25*	i	-29	1.3	18	i	i	-0.79	-12
Cc1cc2[nH]c(=O)c(=O)[nH]c2cc1S(=O)(=O)N1CCC(C)CC1	7	i	i	-20	0.3	-7	/	/	/	/
Cc1cccc(Cc2c(C)nc3c(C(=O)N4CCN(Cc5ccc6c(c5)OCO6)CC4)cnn3c2C)c1	-7	25*	i	-16	-1.8	7	i	i	-1.1	-5
c1ccc(N2CCN(c3nc4ccccc4n4nnnc34)CC2)cc1	-15	i	i	0	0.3	15	i	i	-0.7	0
CCOc1cc(C(=O)Nc2cc(F)ccc2C)ccc1OCC(=O)N1CCOCC1	-56	/	i	/	/	56	/	/	/	/
CCCN(C(=O)c1cc(S(=O)(=O)N(C)c2ccccc2OC)ccc1C)C1CCS(=O)(=O)C1 (stereo unspecified)	10	/	i	/	/	-10	/	/	/	/
COc1ccc(S(=O)(=O)Nc2ccccc2C(=O)Nc2nc(-c3ccc(F)cc3)cs2)cc1OC	-45	100*	i	-29	-0.82	45	50%*	i	-1.1	-12
COC(=O)c1cc(-c2ccc(S(=O)(=O)N3CCCC3)cc2)c(C(F)(F)F)s1	-60	25*	i	-23	-1.4	60	i	i	-1.2	-18
